Source: ChEMBL document CHEMBL4229485, “The design, synthesis, and evaluation of organic dithienopyrrole-based D-π-A dyes for use as sensitizers in photodynamic therapy” (Bioorg Med Chem Lett, 2018)
Active and inactive are the calls of the source. The rule behind the calls is not given here.

How the values were obtained:
[1] = Induction of oxidative damage to human serum albumin assessed as oxidation of tryptophan residue at 10 uM after 15 to 45 mins by fluorescence assay; type: functional
How it was run: (§1)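 Sensitizer (10 µM) and HSA (20 µM) in PBS were irradiated with white LED light (420–750 nm, 8.0 ± 0.5 mW/cm2). Photo-oxidation of HSA's single tryptophan was followed as the loss of its intrinsic fluorescence at around 350 nm.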

HeLa [2] = assay: Phototoxicity in human HeLa cells assessed as reduction in cell viability preincubated for 1 hr followed by LED light irradiation for 15 mins measured after 48 hrs by MTT assay; type: functional, cell-based; conditions: light or radiation study
How it was run: (§2)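 HeLa cells were treated with the sensitizer and photo-irradiated. IC50 is the sensitizer concentration that reduced viability by 50%, read from semi-logarithmic dose-response plots.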

[3] = Dark toxicity in human HeLa cells assessed as reduction in cell viability after 48 hrs by MTT assay; type: cell-based
[4] = Dark toxicity in HEK293 cells assessed as reduction in cell viability measured after 48 hrs by MTT assay; type: cell-based; conditions: human
[5] = Dark toxicity in HEK293 cells assessed as inhibition of cell viability at 10 uM measured after 48 hrs by MTT assay relative to control; type: cell-based; conditions: human, read-out: INH
[6] = Drug uptake in nucleus of human HeLa cells at 10 uM after 1 hr by Hoechst 33342 staining based confocal microscopic method; type: ADME, subcellular
[7] = Induction of oxidative damage to human serum albumin assessed as oxidation of tryptophan residue at 10 uM after 15 to 45 mins in presence of ROS quencher L-ascorbic acid by fluorescence assay; type: functional; how it was run: as §1
HeLa [8] = assay: Phototoxicity in human HeLa cells assessed as reduction in cell viability preincubated for 1 hr followed by LED light irradiation for 60 mins measured after 48 hrs by MTT assay; type: functional, cell-based; conditions: light or radiation study; how it was run: as §2
[9] = Drug uptake in cytoplasm of human HeLa cells at 10 uM after 1 hr by Hoechst 33342 staining based confocal microscopic method; type: ADME, subcellular
HEK293 = assay: Phototoxicity in HEK293 cells assessed as reduction in cell viability preincubated for 1 hr followed by LED light irradiation for 15 mins measured after 48 hrs by MTT assay; type: functional, cell-based; conditions: Homo sapiens, HEK293, light or radiation study

SMILES	Activity [1]	IC50 (HeLa [2])	IC50 [3]	further results
CN(C)c1ccc(-c2cc3c(s2)c2sc(-c4ccc(C=O)s4)cc2n3C(C)(C)C)cc1	inactive	2.5 µM	> 10 µM	–
COc1ccc(-c2cc3c(s2)c2sc(-c4ccc(/C=C(\C#N)C(=O)O)s4)cc2n3C(C)(C)C)cc1	Active	0.19 µM	43.4 µM	IC50 at 48 h [4]: > 10 µM; cytotoxicity at 48 h, 10 µM [5]: 7%; Drug uptake [6]: Active; Activity [7]: Active; IC50 (HeLa [8]): 0.063 µM; Drug uptake [9]: Active; IC50 (HEK293): 0.043 µM
CN(C)c1ccc(-c2cc3c(s2)c2sc(-c4ccc(/C=C(\C#N)C(N)=O)s4)cc2n3C(C)(C)C)cc1	inactive	5 µM	54 µM	–
CC(C)(C)n1c2cc(-c3ccc(N(c4ccccc4)c4ccccc4)cc3)sc2c2sc(-c3ccc(C=O)s3)cc21	inactive	45 µM	67 µM	–
C=CC1=C(C)c2cc3[nH]c(cc4nc(cc5[nH]c(cc1n2)c(C)c5C=C)C(C)=C4CCC(=O)O)c(CCC(=O)O)c3C	–	0.75 µM	12.5 µM	–
COc1ccc(-c2cc3c(s2)c2sc(-c4ccc(C=O)s4)cc2n3C(C)(C)C)cc1	inactive	3.8 µM	68.6 µM	–
COc1ccc(-c2cc3c(s2)c2sc(-c4ccc(/C=C(\C#N)C(N)=O)s4)cc2n3C(C)(C)C)cc1	Active	0.56 µM	15.7 µM	–
CN(C)c1ccc(-c2cc3c(s2)c2sc(-c4ccc(/C=C(\C#N)C(=O)O)s4)cc2n3C(C)(C)C)cc1	Active	0.6 µM	15.5 µM	–
CC(C)(C)n1c2cc(-c3ccc(N(c4ccccc4)c4ccccc4)cc3)sc2c2sc(-c3ccc(/C=C(\C#N)C(=O)O)s3)cc21	inactive	> 100 µM	> 100 µM	–
N#C/C(=C\c1ccc(-c2ccc(-c3ccc(N(c4ccccc4)c4ccccc4)cc3)s2)s1)C(=O)O	–	0.21 µM	21.9 µM	IC50 at 48 h [4]: > 10 µM; cytotoxicity at 48 h, 10 µM [5]: 32%; IC50 (HEK293): 0.16 µM
CC(C)(C)n1c2cc(-c3ccc(N(c4ccccc4)c4ccccc4)cc3)sc2c2sc(-c3ccc(/C=C(\C#N)C(N)=O)s3)cc21	inactive	> 100 µM	> 100 µM	–
CN(C)c1ccc(-c2cc3c(s2)c2sc(-c4ccc(/C=C5\SC(=S)N(CC(=O)O)C5=O)s4)cc2n3C(C)(C)C)cc1	inactive	12.1 µM	> 100 µM	–
CCCCN1C(=O)C(=C/C=C/C=C2\Oc3ccccc3N2CCCS(=O)(=O)O)C(=O)N(CCCC)C1=S	–	16 µM	> 100 µM	–
COc1ccc(-c2cc3c(s2)c2sc(-c4ccc(/C=C5\SC(=S)N(CC(=O)O)C5=O)s4)cc2n3C(C)(C)C)cc1	inactive	5.7 µM	63.9 µM	–
CC(C)(C)n1c2cc(-c3ccc(N(c4ccccc4)c4ccccc4)cc3)sc2c2sc(-c3ccc(/C=C4\SC(=S)N(CC(=O)O)C4=O)s3)cc21	inactive	17.1 µM	60.2 µM	–
COc1ccc(-c2cc3c(s2)c2sc(-c4ccc(/C=C5\C(=O)N(CCO)C(=O)C(C#N)=C5C)s4)cc2n3C(C)(C)C)cc1	–	15.9 µM	60 µM	–
